Holding throughout (type): functional
Experiment [1] has as its system Puccinia triticina. Nature of the experiment: Antifungal activity against Puccinia recondita f. sp. tritici infected in wheat seedlings at 40 ppm relative to control. In outline:
(§1)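 Test suspension sprayed to run-off on Stevens wheat seedlings. Next day inoculated with a Puccinia recondita f. sp. tritici spore suspension. Held 24 h in a saturated atmosphere at 20 °C, then 7 days in a 20 °C growth chamber before disease rating. Rates in ppm. Given as percent control versus untreated control plants.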

Experiment [2] has as its system Parastagonospora nodorum. The experiment in a line: Antifungal activity against Stagonospora nodorum infected in wheat seedlings at 10 ppm relative to control. The essentials: (§2)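 Wheat seedlings, treated the day before, inoculated with a Stagonospora nodorum spore suspension. Held in a saturated atmosphere at 20 °C for 48 h, then 5 days in a growth chamber at 22 °C, then disease rated. Rates in ppm. Scored as percent control relative to untreated control plants.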

Experiment [3] deals with Parastagonospora nodorum. The experiment in a line: Antifungal activity against Stagonospora nodorum infected in wheat seedlings at 40 ppm relative to control. In outline: as §2
Experiment [4] deals with Botrytis cinerea. The experiment in a line: Antifungal activity against Botryotinia fuckeliana infected in orange pixie tomato seedlings at 40 ppm relative to control. The essentials: (§3)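 Orange Pixie tomato seedlings sprayed to run-off with test suspension, then inoculated next day with a Botryotinia fuckeliana spore suspension. Kept saturated at 20 °C for 48 h, then 1 more day at 24 °C in a growth chamber before rating. Rates in ppm. Expressed as percent control relative to untreated control plants.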

The subject of experiment [5] is Parastagonospora nodorum. Nature of the experiment: Antifungal activity against Stagonospora nodorum infected in wheat seedlings at 2 ppm relative to control. In outline: as §2
The subject of experiment [6] is Botrytis cinerea. The experiment in a line: Antifungal activity against Botryotinia fuckeliana infected in orange pixie tomato seedlings at 2 ppm relative to control. The essentials:
as §3

The subject of experiment [7] is Puccinia triticina. The experiment in a line: Antifungal activity against Puccinia recondita f. sp. tritici infected in wheat seedlings at 2 ppm relative to control. In outline:
as §1

For experiment [8], the system named is Botrytis cinerea. Nature of the experiment: Antifungal activity against Botryotinia fuckeliana infected in orange pixie tomato seedlings at 10 ppm relative to control. The essentials:
as §3

In experiment [9] the test system is Puccinia triticina. Nature of the experiment: Antifungal activity against Puccinia recondita f. sp. tritici infected in wheat seedlings at 10 ppm relative to control. In outline:
as §1

The subject of experiment [10] is Parastagonospora nodorum. Nature of the experiment: Antifungal activity against Stagonospora nodorum infected in wheat seedlings at 200 ppm relative to control. The essentials:
as §2

Experiment [11] relates to Puccinia triticina. Nature of the experiment: Antifungal activity against Puccinia recondita f. sp. tritici infected in wheat seedlings at 200 ppm relative to control. In outline:
as §1

Experiment [12] deals with Botrytis cinerea. The experiment in a line: Antifungal activity against Botryotinia fuckeliana infected in orange pixie tomato seedlings at 200 ppm relative to control. The essentials: as §3

On to `O=c1c(-n2cccn2)nc(Cl)c(-c2c(F)cc(F)cc2F)n1-c1ccccc1Cl`, for which the Activity turned out to be 100% in the experiment on Puccinia triticina [1]; 94% in the experiment on Parastagonospora nodorum [2]; 100% in the experiment with Parastagonospora nodorum [3]; 100% in the experiment with Botrytis cinerea [4]; 0% in the experiment on Parastagonospora nodorum [5]; 99% in the experiment on Botrytis cinerea [6]. Further, the Activity in the experiment on Puccinia triticina [7] is on record as 97%; with Botrytis cinerea [8], 100%; in the experiment on Puccinia triticina [9] it was 100%.
Regarding `O=c1c(-n2cccn2)nc(Cl)c(-c2c(F)cc(F)cc2F)n1CC(F)(F)C(F)(F)F`, the Activity was found to be 100% in the experiment with Puccinia triticina [1]; 89% in the experiment on Parastagonospora nodorum [2]; 100% in the experiment on Parastagonospora nodorum [3]; 100% in the experiment on Botrytis cinerea [4]; 0% with Parastagonospora nodorum [5]; 99% with Botrytis cinerea [6]. For the same compound, the Activity is listed as 91% in the experiment on Puccinia triticina [7], 100% in the experiment with Botrytis cinerea [8] and 99% in the experiment on Puccinia triticina [9].
With `CC[C@H](C)Cn1c(-c2c(F)cccc2F)c(Cl)nc(-n2cncn2)c1=O`, the Activity in the experiment with Puccinia triticina [1] stood at 98%; in the experiment on Parastagonospora nodorum [10] it was 100%; with Parastagonospora nodorum [3], 94%; in the experiment with Puccinia triticina [11] it was 98%; with Botrytis cinerea [12], 100%; with Botrytis cinerea [4], 100%.
For the compound `Cc1ccn(-c2nc(Cl)c(-c3c(F)cccc3F)n(CC(C)C)c2=O)n1`, the Activity in the experiment on Puccinia triticina [1] turned out to be 100%; in the experiment on Parastagonospora nodorum [2], 0%; with Parastagonospora nodorum [3], 95%; with Botrytis cinerea [4], 100%; with Parastagonospora nodorum [5], 0%; in the experiment with Botrytis cinerea [6] it was 95%. Besides, the Activity in the experiment on Puccinia triticina [7] was determined as 25%; in the experiment on Botrytis cinerea [8], 100%; with Puccinia triticina [9] it was 94%.
In the case of `O=c1c(-n2cccn2)nc(Cl)c(-c2c(F)cc(F)cc2F)n1CC1CC1`, the Activity in the experiment on Puccinia triticina [1] came out at 100%; in the experiment on Parastagonospora nodorum [2], 100%; in the experiment on Parastagonospora nodorum [3], 100%; in the experiment on Botrytis cinerea [4], 99%; with Parastagonospora nodorum [5], 0%; in the experiment with Botrytis cinerea [6], 98%. The Activity in the experiment with Puccinia triticina [7] was determined as 80%; with Botrytis cinerea [8], 98%; in the experiment with Puccinia triticina [9] it was 100%.
Regarding `CC(C)Cn1c(-c2c(F)ccc(F)c2F)c(Cl)nc(-n2cccn2)c1=O`, the Activity amounted to 100% in the experiment with Puccinia triticina [1]; 87% in the experiment with Parastagonospora nodorum [2]; 100% in the experiment with Parastagonospora nodorum [3]; 100% in the experiment with Botrytis cinerea [4]; 0% in the experiment on Parastagonospora nodorum [5]; 94% in the experiment with Botrytis cinerea [6]. Besides, the values for the Activity in the experiment on Puccinia triticina [7], with Botrytis cinerea [8] and with Puccinia triticina [9] were 32%, 98% and 99%, respectively.
Regarding `CC(C)Cn1c(-c2c(F)cccc2F)c(Cl)nc(-c2ccncc2)c1=O`, the Activity in the experiment with Puccinia triticina [1], in the experiment on Parastagonospora nodorum [2], in the experiment with Parastagonospora nodorum [3], with Botrytis cinerea [4], in the experiment on Parastagonospora nodorum [5] and with Botrytis cinerea [6] was 0% in each case. The Activity in the experiment on Puccinia triticina [7], in the experiment with Botrytis cinerea [8] and in the experiment on Puccinia triticina [9] was 0% each time.
On to `CC(C)Cn1c(-c2c(F)cccc2F)cnc(-n2cccn2)c1=O`, for which the Activity in the experiment with Puccinia triticina [1] is reported as 0%; in the experiment on Parastagonospora nodorum [10], 0%; in the experiment on Parastagonospora nodorum [2], 0%; in the experiment on Parastagonospora nodorum [3], 0%; in the experiment with Puccinia triticina [11], 98%; with Puccinia triticina [9] it was 0%.
In the case of `O=c1c(-n2cccn2)nc(Cl)c(-c2c(F)cc(F)cc2F)n1-c1cccc(Cl)c1`, the Activity in the experiment on Puccinia triticina [1] was 100%; in the experiment on Parastagonospora nodorum [2] it was 99%; in the experiment with Parastagonospora nodorum [3], 99%; in the experiment on Botrytis cinerea [4], 100%; in the experiment on Parastagonospora nodorum [5] it was 73%; in the experiment with Botrytis cinerea [6] it was 97%. Further, the figures for the Activity in the experiment with Puccinia triticina [7], in the experiment on Botrytis cinerea [8] and in the experiment with Puccinia triticina [9] were 86%, 99% and 99%, respectively.
For `CC[C@H](C)Cn1c(-c2c(F)cccc2F)c(Cl)nc(C(=O)NC)c1=O`, the Activity worked out at 99% with Puccinia triticina [1]; 0% in the experiment with Parastagonospora nodorum [2]; 51% in the experiment with Parastagonospora nodorum [3]; 99% in the experiment with Botrytis cinerea [4]; 0% with Parastagonospora nodorum [5]; 57% in the experiment with Botrytis cinerea [6]. For the same compound, the Activity in the experiment on Puccinia triticina [7] is 0%; in the experiment on Botrytis cinerea [8] it was 90%; with Puccinia triticina [9], 74%.
Regarding `O=c1c(-n2cccn2)nc(Cl)c(-c2c(F)cc(F)cc2F)n1-c1ccccc1`, the Activity amounted to 99% in the experiment on Puccinia triticina [1]; 98% with Parastagonospora nodorum [2]; 99% in the experiment on Parastagonospora nodorum [3]; 100% in the experiment on Botrytis cinerea [4]; 60% with Parastagonospora nodorum [5]; 100% with Botrytis cinerea [6]. Further, the Activity was 45% in the experiment on Puccinia triticina [7], 100% in the experiment on Botrytis cinerea [8] and 87% with Puccinia triticina [9].
As to `CC[C@H](C)Cn1c(-c2c(F)cccc2F)c(Cl)nc(C(N)=O)c1=O`, the Activity in the experiment with Puccinia triticina [1] was 100%; in the experiment with Parastagonospora nodorum [2], 0%; in the experiment with Parastagonospora nodorum [3] it was 95%; with Botrytis cinerea [4], 99%; in the experiment on Parastagonospora nodorum [5], 0%; in the experiment on Botrytis cinerea [6], 92%. Besides, the Activity was 80% with Puccinia triticina [7], 97% with Botrytis cinerea [8] and 99% in the experiment with Puccinia triticina [9].
`Cc1nc(-n2cccn2)c(=O)n(CC(C)C)c1-c1c(F)cccc1F`: the Activity turned out to be 100% in the experiment on Puccinia triticina [1]; 0% in the experiment on Parastagonospora nodorum [2]; 98% with Parastagonospora nodorum [3]; 100% in the experiment on Botrytis cinerea [4]; 0% in the experiment with Parastagonospora nodorum [5]; 0% in the experiment with Botrytis cinerea [6]. The figures for the Activity in the experiment on Puccinia triticina [7], with Botrytis cinerea [8] and with Puccinia triticina [9] were 0%, 99% and 92%, respectively.
In the case of `C=CCn1c(-c2c(F)cc(F)cc2F)c(Cl)nc(-n2cccn2)c1=O`, the Activity with Puccinia triticina [1] was found to be 99%; with Parastagonospora nodorum [2], 97%; in the experiment on Parastagonospora nodorum [3], 100%; in the experiment on Botrytis cinerea [4], 99%; in the experiment on Parastagonospora nodorum [5], 0%; in the experiment on Botrytis cinerea [6] it was 70%. Further, the Activity turned out to be 0% in the experiment with Puccinia triticina [7], 99% with Botrytis cinerea [8] and 89% in the experiment on Puccinia triticina [9].
In the case of `CC(C)Cn1c(-c2c(F)cccc2F)c(Cl)nc(-c2nccs2)c1=O`, the Activity in the experiment on Puccinia triticina [1], in the experiment with Parastagonospora nodorum [2], in the experiment on Parastagonospora nodorum [3], with Botrytis cinerea [4], in the experiment with Parastagonospora nodorum [5] and in the experiment on Botrytis cinerea [6] was 0% throughout. Further, the Activity with Puccinia triticina [7], in the experiment on Botrytis cinerea [8] and in the experiment on Puccinia triticina [9] was 0% in each case.
`CC(C)Cn1c(-c2c(F)cccc2F)c(Cl)nc(-c2cccnc2)c1=O`: the Activity in the experiment on Puccinia triticina [1], with Parastagonospora nodorum [2], in the experiment on Parastagonospora nodorum [3], in the experiment with Botrytis cinerea [4], in the experiment on Parastagonospora nodorum [5] and in the experiment with Botrytis cinerea [6] was 0% throughout. Further, the Activity in the experiment with Puccinia triticina [7], in the experiment with Botrytis cinerea [8] and with Puccinia triticina [9] was 0% each time.
For `CCCCn1c(-c2c(F)cc(F)cc2F)c(Cl)nc(-n2cccn2)c1=O`, the Activity is on record as 100% in the experiment on Puccinia triticina [1]; 98% in the experiment on Parastagonospora nodorum [2]; 100% in the experiment on Parastagonospora nodorum [3]; 100% in the experiment on Botrytis cinerea [4]; 0% in the experiment on Parastagonospora nodorum [5]; 0% in the experiment on Botrytis cinerea [6]. The figures for the Activity in the experiment with Puccinia triticina [7], in the experiment on Botrytis cinerea [8] and with Puccinia triticina [9] were 26%, 0% and 88%, respectively.
For `CC(Cn1c(-c2c(F)cc(F)cc2F)c(Cl)nc(-n2cccn2)c1=O)C(F)(F)F` (centres undefined), the Activity with Puccinia triticina [1] came to 100%; with Parastagonospora nodorum [2], 0%; in the experiment on Parastagonospora nodorum [3] it was 100%; with Botrytis cinerea [4] it was 99%; with Parastagonospora nodorum [5], 0%; with Botrytis cinerea [6] it was 99%. The Activity with Puccinia triticina [7] worked out at 92%; with Botrytis cinerea [8], 99%; with Puccinia triticina [9], 100%.
With `O=c1c(-n2cccn2)nc(Cl)c(-c2c(F)cc(F)cc2F)n1CC(F)(F)C(F)(F)C(F)(F)F`, the Activity is 99% in the experiment with Puccinia triticina [1]; 78% with Parastagonospora nodorum [2]; 99% with Parastagonospora nodorum [3]; 100% with Botrytis cinerea [4]; 0% in the experiment on Parastagonospora nodorum [5]; 38% in the experiment with Botrytis cinerea [6]. Also, the Activity is listed as 68% in the experiment on Puccinia triticina [7], 99% in the experiment on Botrytis cinerea [8] and 96% in the experiment with Puccinia triticina [9].
Turning to `O=c1c(-n2cccn2)nc(Cl)c(-c2c(F)cc(F)cc2F)n1-c1ccc(Cl)cc1`, the Activity in the experiment with Puccinia triticina [1] is recorded as 100%; in the experiment on Parastagonospora nodorum [2] it was 100%; in the experiment with Parastagonospora nodorum [3] it was 100%; in the experiment with Botrytis cinerea [4] it was 99%; in the experiment with Parastagonospora nodorum [5] it was 78%; in the experiment on Botrytis cinerea [6], 92%. In addition, the Activity in the experiment on Puccinia triticina [7] turned out to be 96%; in the experiment on Botrytis cinerea [8] it was 99%; with Puccinia triticina [9], 100%.

For the origin of these results see ChEMBL document CHEMBL3739347, “Tubulin modulating antifungal and antiproliferative pyrazinone derivatives” (Bioorg Med Chem, 2016).
